The target in data set [1] is T1, Sodium-dependent proline transporter (Homo sapiens, UniProt Q99884).
T1 sequence (Q99884 whole entry): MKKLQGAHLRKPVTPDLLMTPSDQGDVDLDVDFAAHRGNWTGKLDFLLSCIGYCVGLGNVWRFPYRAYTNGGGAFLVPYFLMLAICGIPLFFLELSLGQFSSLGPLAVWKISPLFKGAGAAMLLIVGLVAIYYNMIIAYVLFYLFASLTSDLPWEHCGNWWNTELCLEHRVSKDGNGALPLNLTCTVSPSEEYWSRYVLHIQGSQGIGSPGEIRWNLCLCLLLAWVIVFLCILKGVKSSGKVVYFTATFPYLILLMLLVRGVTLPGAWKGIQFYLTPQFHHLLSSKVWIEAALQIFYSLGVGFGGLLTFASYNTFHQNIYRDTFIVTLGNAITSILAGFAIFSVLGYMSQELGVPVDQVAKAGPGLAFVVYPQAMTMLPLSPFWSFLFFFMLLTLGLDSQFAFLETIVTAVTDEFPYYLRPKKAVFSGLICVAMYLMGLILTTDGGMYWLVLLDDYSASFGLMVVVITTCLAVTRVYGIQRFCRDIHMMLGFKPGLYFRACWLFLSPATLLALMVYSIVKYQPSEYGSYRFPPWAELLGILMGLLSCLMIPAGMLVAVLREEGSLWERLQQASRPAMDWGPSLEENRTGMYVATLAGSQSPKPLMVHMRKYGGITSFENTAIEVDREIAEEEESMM
The data set is described as follows: Inhibition of human high-affinity L-proline transporter expressed in COS1 cells by [3H]proline uptake assay. The data set is classed as cell-based, COS-1.

A short description of data set [2]: Protein binding in plasma (unknown origin) by equilibrium dialysis assay. The data set is classed as ADME, cell-free. The note with it: read-out: PPB (converted). In a few lines:
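Plasma protein binding measured by equilibrium dialysis.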

Data set [3] concerns Mus musculus. Nature of the data set: Toxicity in mouse assessed as induction of lethargy at 1 mg/kg, iv. It counts as organism-based. Set-up: dose 1 mg/kg, route intravenous. The note with it: in vivo. In a few lines:
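Mice dosed IV at 1 mpk and observed for lethargy.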

A short description of data set [4]: Stability in mouse liver S9 fraction assessed as remaining parent compound level after 30 mins. The data set is classed as ADME, subcellular. As to conditions: read-out: Stability. In a few lines: (§1)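 Compound incubated 30 min with S9 fraction of mouse liver homogenate; parent compound remaining measured.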
Data set [5] in a line: Inhibition of GlyT (unknown origin). More on the design: species or system Homo sapiens.
The target of data set [6] is T2, Sodium-dependent dopamine transporter (Homo sapiens, UniProt Q01959). The data set is described as follows: Inhibition of DAT (unknown origin).
T2 sequence (Q01959 whole entry): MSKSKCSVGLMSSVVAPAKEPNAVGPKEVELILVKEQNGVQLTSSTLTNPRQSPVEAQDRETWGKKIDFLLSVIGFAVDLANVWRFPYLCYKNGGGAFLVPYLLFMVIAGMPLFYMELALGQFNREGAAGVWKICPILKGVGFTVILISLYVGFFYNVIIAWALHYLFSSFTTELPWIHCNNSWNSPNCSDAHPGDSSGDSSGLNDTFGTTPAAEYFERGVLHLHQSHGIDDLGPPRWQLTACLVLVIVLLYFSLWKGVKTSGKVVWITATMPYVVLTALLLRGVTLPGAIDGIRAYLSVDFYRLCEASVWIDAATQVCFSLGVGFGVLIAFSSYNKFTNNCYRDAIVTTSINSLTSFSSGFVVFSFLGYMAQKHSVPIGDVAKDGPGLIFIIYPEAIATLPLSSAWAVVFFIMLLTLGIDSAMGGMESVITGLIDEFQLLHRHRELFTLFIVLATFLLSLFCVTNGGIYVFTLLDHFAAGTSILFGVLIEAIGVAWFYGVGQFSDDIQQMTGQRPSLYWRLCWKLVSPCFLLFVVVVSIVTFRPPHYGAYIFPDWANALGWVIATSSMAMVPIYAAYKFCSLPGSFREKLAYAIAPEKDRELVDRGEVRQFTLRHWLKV
For a further data set, the target named is hERG (KCNH2) (Homo sapiens, UniProt Q12809). Nature of the data set: Inhibition of human ERG at 10 uM.
hERG (KCNH2), sequence (Q12809 whole entry): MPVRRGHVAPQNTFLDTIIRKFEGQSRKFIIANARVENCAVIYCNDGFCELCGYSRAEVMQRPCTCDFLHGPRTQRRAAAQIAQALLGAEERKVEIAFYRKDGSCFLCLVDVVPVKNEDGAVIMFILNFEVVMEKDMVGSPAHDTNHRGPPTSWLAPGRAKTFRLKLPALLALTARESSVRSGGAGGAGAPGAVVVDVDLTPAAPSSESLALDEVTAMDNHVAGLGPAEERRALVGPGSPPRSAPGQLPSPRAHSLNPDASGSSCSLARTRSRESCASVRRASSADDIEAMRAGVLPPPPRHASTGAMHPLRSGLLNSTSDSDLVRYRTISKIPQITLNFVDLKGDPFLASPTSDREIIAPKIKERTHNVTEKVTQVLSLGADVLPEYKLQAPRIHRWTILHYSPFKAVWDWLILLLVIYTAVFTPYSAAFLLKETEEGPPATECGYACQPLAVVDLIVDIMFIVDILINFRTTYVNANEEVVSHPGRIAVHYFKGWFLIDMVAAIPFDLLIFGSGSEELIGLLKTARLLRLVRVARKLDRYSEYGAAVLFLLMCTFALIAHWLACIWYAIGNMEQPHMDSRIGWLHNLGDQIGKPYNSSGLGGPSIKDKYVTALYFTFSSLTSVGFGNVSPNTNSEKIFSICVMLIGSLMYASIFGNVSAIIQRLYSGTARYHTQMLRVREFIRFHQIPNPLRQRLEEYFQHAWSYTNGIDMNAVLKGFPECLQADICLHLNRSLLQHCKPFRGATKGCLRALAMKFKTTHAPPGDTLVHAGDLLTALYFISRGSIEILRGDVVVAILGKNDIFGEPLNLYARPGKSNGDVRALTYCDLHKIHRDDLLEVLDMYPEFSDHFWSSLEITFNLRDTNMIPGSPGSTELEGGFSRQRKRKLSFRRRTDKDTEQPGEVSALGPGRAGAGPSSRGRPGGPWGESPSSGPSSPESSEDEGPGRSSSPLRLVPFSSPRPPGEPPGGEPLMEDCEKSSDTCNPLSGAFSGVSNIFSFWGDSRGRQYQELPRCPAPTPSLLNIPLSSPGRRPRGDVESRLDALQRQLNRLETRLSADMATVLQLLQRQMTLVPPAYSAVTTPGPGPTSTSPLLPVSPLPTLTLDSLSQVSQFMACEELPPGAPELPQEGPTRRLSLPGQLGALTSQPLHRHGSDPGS
The nature of data set [7]: Stability in mouse liver homogenates assessed as remaining parent compound level after 30 mins. It counts as ADME, tissue-based. As to conditions: liver homogenate, read-out: Stability. In outline: as §1
A short description of data set [8]: Tmax in albino C57BL/6 mouse at 100 mg/kg, po. It counts as ADME, organism-based. Set-up: dose 100 mg/kg, route oral. As to conditions: in vivo. In a few lines:
(§2)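 Single oral administration at 100 mpk to C57BL/6 albino mice; plasma exposure parameters (Tmax, Cmax, AUC) derived.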

A short description of data set [9]: Cmax in albino C57BL/6 mouse at 100 mg/kg, po. Set-up: dose 100 mg/kg, route oral. The note with it: in vivo. It counts as ADME, organism-based. In outline:
as §2

A short description of data set [10]: Drug level in albino C57BL/6 mouse brain at 100 mg/kg, po after 6 hrs. The data set is classed as ADME, organism-based. Set-up: dose 100 mg/kg, route oral. As to conditions: read-out: Drug uptake.
Data set [11] is described as follows: Ratio of drug level in brain to plasma in albino C57BL/6 mouse at 100 mg/kg, po after 6 hrs. It counts as ADME, organism-based. More on the design: dose 100 mg/kg, route oral. The note with it: read-out: BPR.
Data set [12] is described as follows: AUC (0 to infinity) in albino C57BL/6 mouse at 100 mg/kg, po. It counts as ADME, organism-based. More on the design: time infinity, dose 100 mg/kg, route oral. The note with it: plasma. In a few lines:
as §2

Data set [13] addresses T2, Sodium-dependent dopamine transporter. The data set is described as follows: Inhibition of DAT (unknown origin) at 10 uM.
Data set [14] deals with Mus musculus. The data set is described as follows: Induction of cognitive improvement in albino C57BL/6 mouse trace conditioning model assessed as improvement in response to conditioned stimulus at 100 mg/kg, po. It counts as functional, organism-based. More on the design: dose 100 mg/kg. In a few lines: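 C57 mice (n = 13) given 100 mpk PO alongside a vehicle control group; fear conditioning with context freezing portion scored as response to conditioned stimulus; statistical comparison with vehicle by P value.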

Data set [15] relates to Mus musculus. The data set is described as follows: Toxicity in albino C57BL/6 mouse assessed as effect on open field trial parameters at 100 mg/kg, po. The data set is classed as organism-based. More on the design: dose 100 mg/kg, route oral. The note with it: in vivo.
Data set [16] relates to Mus musculus. Nature of the data set: Toxicity in albino C57BL/6 mouse at 100 mg/kg, po. As to conditions: in vivo. Set-up: dose 100 mg/kg, route oral. The data set is classed as organism-based.

Structures are written as SMILES. Active and inactive are the calls of the source. The rule behind the calls is not given here. Some results are limits rather than exact numbers.

For the compound `O=C(c1ccc(Oc2ccccc2)cc1)N1CCN(c2ncccn2)CC1`, half-maximal inhibition in [1] (IC50) was put at 1950 nM. In other words, the single-digit micromolar range.
`O=C(c1ccc(-c2cccc(Cl)c2)cc1)N1CCCN(c2ncccn2)CC1` showed an IC50 in data set [1] of 89 nM.
In data set [1], `O=C(c1ccc(-c2ccc(Cl)s2)cc1)N1CCN(c2ncccn2)CC1` came in with an IC50 of 150 nM.
On the same count and under the same terms, then `CC(C)(C)C1CN(c2ncccn2)CCN1C(=O)c1ccc(-c2cccc(Cl)c2)cc1` (stereo not given), with 700 nM; and `O=C(c1ccc(-c2ccccc2)cc1)N1CCN(c2ccccc2)CC1`, with 1480 nM.
Regarding `O=C(c1ccc(-c2ccccc2)cc1)N1CCN(c2nccs2)CC1`, in data set [1], the IC50 was determined as 146 nM.
For the compound `O=C(c1ccc(-c2ccc(Cl)cc2)cc1)N1CCN(c2ncccn2)CC1`, in data set [2], the fraction unbound was 0.022. Besides, half-maximal inhibition in data set [1] (IC50) required 52 nM.
`O=C(c1ccc(-c2ccccc2)cc1)N1CCN(c2nccc(C(F)(F)F)n2)CC1` displayed an IC50 in data set [1] of 2180 nM.
In the case of `O=C(c1ccc(-c2cccc(Cl)c2)cc1)N1CC2CC1CN2c1ncccn1` (stereo not given), the IC50 in [1] stood at 1340 nM. Compared with the last compound, the IC50 is about 1.6-fold lower.
In turn, `O=C(c1ccc(-c2cccc(Cl)c2)cc1)N1CC2CN(c3ncccn3)CC2C1` (stereo not given) showed a half-maximal inhibitory concentration (IC50) in data set [1] of 36 nM.
For the compound `O=C(c1ccc(-c2ccccc2)cc1)N1CCN(c2ncccn2)CC1`, the concentration for half-maximal inhibition (IC50) in [1] stood at 280 nM.
In turn, `O=C(c1cccc(-c2ccccc2)c1)N1CCN(c2ncccn2)CC1` came in with an IC50 in data set [1] of 1880 nM.
Turning to `CC1CN(C(=O)c2ccc(-c3ccccc3)cc2)CCN1c1ncccn1` (stereo not given), half-maximal inhibition in data set [1] (IC50) required 477 nM. This IC50 lies about 3.9-fold lower than the previous one.
The same measure, in the same setting: for `O=C(c1ccccc1-c1ccccc1)N1CCN(c2ncccn2)CC1` the value was 6010 nM; for `N#Cc1cccc(-c2ccc(C(=O)N3CCN(c4ncccn4)CC3)cc2)c1`, 190 nM; for `O=C(c1ccc(C2CCCCC2)cc1)N1CCN(c2ncccn2)CC1`, 7010 nM.
Compound `O=C(O)C1CN(c2ncccn2)CCN1C(=O)c1ccc(-c2cccc(Cl)c2)cc1` (stereo not given) yielded a concentration for half-maximal inhibition (IC50) in data set [1] of 128 nM.
In the case of `O=C(c1ccc(-c2cccc(Cl)c2)cc1)N1C2CCC1CN(c1ncccn1)C2`, the Activity entry in the data set with Mus musculus [3] is reported as “Toxic”. For the same compound, the remaining at 0.5 h in [4] came out at 70%. In addition, the IC50 in data set [5] was > 10000 nM; in data set [6] it was 6100 nM; in data set [1] it was 18 nM. Further, testing at 10 µM against hERG (KCNH2) gave an inhibition of 59%.
`CC1(C)CN(c2ncccn2)CCN1C(=O)c1ccc(-c2cccc(Cl)c2)cc1` gave a half-inhibitory concentration (IC50) in [1] of 53 nM. That is a double-digit nanomolar value.
Turning to `O=C(c1ccc(-c2ccccc2)cc1)N1CCN(c2cccnn2)CC1`, the 50% inhibitory concentration (IC50) in data set [1] turned out to be 5000 nM.
In [1], `Cc1csc(-c2ccc(C(=O)N3CCN(c4ncccn4)CC3)cc2)c1` registered a concentration for half-maximal inhibition (IC50) of 34 nM. Against the preceding compound, the IC50 is about 150-fold lower.
As to `O=C(c1ccc(NCc2ccccc2)cc1)N1CCN(c2ncccn2)CC1`, the fraction unbound in [2] is 0.05. In addition, the remaining at 0.5 h in [7] is 63%. The same compound displayed a half-inhibitory concentration (IC50) in data set [1] of 870 nM.
Turning to `Cc1ccccc1-c1ccc(C(=O)N2CCN(c3ncccn3)CC2)cc1`, the IC50 in data set [1] was found to be 653 nM.
Still for that read-out and setting: then `COc1ccc(-c2ccc(C(=O)N3CCN(c4ncccn4)CC3)cc2)cc1`, with 230 nM.
Turning to `O=C(c1ccc(-c2cccc(Cl)c2)cc1)N1CCN(c2ncccn2)CC1`, the remaining at 0.5 h in data set [4] came to 90%. Also, the fraction unbound in [2] is 0.008. Further, the half-maximal inhibitory concentration (IC50) is > 10000 nM in data set [5], 3400 nM in data set [6] and 36 nM in data set [1].
`O=C(c1ccc(-c2cccc(OC(F)(F)F)c2)cc1)N1CCN(c2ncccn2)CC1` yielded a half-inhibitory concentration (IC50) in data set [1] of 73 nM.
Consider `O=C(c1ccc(-c2cccc(Cl)c2)cc1)N1CC2CCC(C1)N2c1ncccn1`, for which, in data set [8], the time to peak (Tmax) worked out at 22.8 min. Also, the highest concentration (Cmax) in data set [9] came to 4500 ng/mL. In data set [10], the concentration at 6 h stood at 2260 ng/mL. Besides, the remaining at 0.5 h in data set [4] was determined as 75%. Besides, the Kp at 6 h in [11] is 1.7. In data set [12], the area under the curve AUC(0-inf) was 24000 ng·h/mL. Also, the inhibition result in [13] is “inactive”. In the data set with Mus musculus [14], the outcome was inactive. In [1], this compound gave an IC50 of 27 nM. Besides, the Activity entry in the data set on Mus musculus [15] and in the data set on Mus musculus [16] was “Non-toxic” each time.
As to `Cc1ccc(-c2ccc(C(=O)N3CCN(c4ncccn4)CC3)cc2)cc1`, in data set [1], the half-maximal inhibitory concentration (IC50) is 34 nM.
Turning to `O=C(c1ccc(-c2ccccc2)cc1)N1CCN(c2ccccn2)CC1`, in data set [4], the remaining at 0.5 h is 53%. Besides, the half-inhibitory concentration (IC50) in data set [1] was 160 nM.
Regarding `O=C(c1ccc(-c2ccccc2)cc1)N1CCN(c2cnccn2)CC1`, the IC50 in data set [1] amounted to 1300 nM.
Consider `Cc1ccnc(N2CCN(C(=O)c3ccc(-c4ccccc4)cc3)CC2)n1`, for which inhibition in data set [1] was half-maximal at 270 nM (IC50).
`Cc1ccc(-c2ccc(C(=O)N3CCN(c4ncccn4)CC3)cc2)s1` registered an IC50 in data set [1] of 61 nM.
As to `C[C@H]1CN(c2ncccn2)CCN1C(=O)c1ccc(-c2ccc(Cl)cc2)cc1`, the IC50 in [1] was 21 nM.
The same measure, in the same setting: then `O=C(c1ccc(-c2ccccc2C(F)(F)F)cc1)N1CCN(c2ncccn2)CC1`, with 1260 nM; and `CCc1ccc(-c2ccc(C(=O)N3CCN(c4ncccn4)CC3)cc2)cc1`, with 77 nM.
On to `O=C(c1ccc(OCc2ccccc2)cc1)N1CCN(c2ncccn2)CC1`, for which the remaining at 0.5 h in [7] amounted to 45%. In data set [1], this compound showed a concentration for half-maximal inhibition (IC50) of 270 nM.
Take `N#Cc1ccc(-c2ccc(C(=O)N3CCN(c4ncccn4)CC3)cc2)cc1`: the 50% inhibitory concentration (IC50) in data set [1] turned out to be 190 nM.
In data set [1], `C[C@@H]1CN(c2ncccn2)CCN1C(=O)c1ccc(-c2ccc(Cl)cc2)cc1` returned an IC50 of 57 nM.
The same measure, in the same setting: then `CC1CN(c2ncccn2)CC(C)N1C(=O)c1ccc(-c2cccc(Cl)c2)cc1` (stereo not given), with 24 nM; and `O=C(c1ccc(-c2cccc(C(F)(F)F)c2)cc1)N1CCN(c2ncccn2)CC1`, with 71 nM.
For the compound `O=C(c1ccc(-c2cccc(Cl)c2)cc1)N1CCN(c2ncccn2)CC1CO` (stereo not given), inhibition in data set [1] was half-maximal at 76 nM (IC50). The IC50 values of the last two compounds are within 1.5-fold of each other.

Source of the values: ChEMBL document CHEMBL3352673, “Novel inhibitors of the high-affinity L-proline transporter as potential therapeutic agents for the treatment of cognitive disorders” (Bioorg Med Chem Lett, 2014).
